Activity calls are given as the source filed them. The calls are words filed in the database; no cut-off is given here.
Experiments:
Actinomyces naeslundii [1] = test: Photodynamic inactivation of Actinomyces naeslundii T14V assessed as reduction of log10 CFU at 1 to 250 uM preincubated for 10 secs followed by irradiation with 25 j/cm'2 for 20 secs measured after 48 hrs by agar plating method; format: functional, organism-based
Procedure, shortened: (§1)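 A. naeslundii T14V grown overnight at 37 °C, shaken, aerobically in BHI broth. Harvested at stationary phase, resuspended in PBS to 10^7–10^8 bacteria/mL (OD600). Mixed 1:1 with PS (final 0–250 µM) or water, 10 s incubation, then blue photopolymerizer light (1260 ± 50 mW/cm2) or dark. Tenfold dilutions plated on blood agar, aerobic 37 °C 48 h, CFU counted; medians of three independent experiments in triplicate.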

[2] = tested on: Aggregatibacter actinomycetemcomitans; test: Photodynamic inactivation of Aggregatibacter actinomycetemcomitans ATCC 43718 assessed as reduction of log10 CFU at 1 to 250 uM incubated prior to irradiation with 25 j/cm'2 for 20 secs measured after 48 hrs by agar plating method; format: functional; conditions: Y4
Procedure, shortened: (§2)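 A. actinomycetemcomitans ATCC 43718 cultured overnight in BHI broth under anaerobic conditions, 37 °C with shaking. Stationary-phase cells were spun down, taken up in PBS to 10^7–10^8/mL, and combined 1:1 with PS (final 0–250 µM) or water. After 10 s they were irradiated at 1260 ± 50 mW/cm2 or kept dark. Serial dilutions went onto BHI agar, incubated anaerobically at 37 °C for 48 h, and CFU were scored. Results are medians from 3 experiments × triplicate versus untreated controls.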

Enterococcus faecalis [3] = test: Photodynamic inactivation of Enterococcus faecalis ATCC 29212 assessed as reduction of log10 CFU at 1 to 250 uM preincubated for 10 secs followed by irradiation with 50 j/cm'2 for 40 secs measured after 24 hrs by agar plating method; format: functional, organism-based
Procedure, shortened: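 E. faecalis ATCC 29212, aerobic overnight BHI culture at 37 °C, was harvested at stationary phase and suspended in PBS at 10^7–10^8 bacteria/mL. It was mixed 1:1 with PS to 0–250 µM final, held 10 s, then illuminated (1260 ± 50 mW/cm2) or kept dark. Dilutions were plated on Mueller-Hinton agar, aerobic 37 °C 24 h, CFU counted. Medians of three independent triplicate experiments, referred to untreated controls.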

Enterococcus faecalis [4] = test: Toxicity in Enterococcus faecalis ATCC 29212 assessed as reduction of log10 CFU at 1 to 250 uM incubated for 10 secs under dark condition measured after 24 hrs by agar plating method; format: organism-based; conditions: in vivo
Procedure, shortened: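 Dark controls. Overnight BHI cultures (EF, SM, AN aerobic; AA anaerobic; 37 °C) were washed into PBS at 10^7–10^8 cells/mL. They were mixed 1:1 with photosensitizer at final 0–250 µM and incubated 10 s, 7.5 min or 15 min, then kept in the dark for 20, 40 or 120 s. Tenfold dilutions were plated: EF on Mueller-Hinton agar, aerobic 24 h; SM on BHI agar, aerobic 48 h; AN on blood agar, aerobic 48 h; AA on BHI agar, anaerobic 48 h; all at 37 °C. CFU were compared with untreated controls; medians of three independent experiments in triplicate.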

[5] = tested on: Aggregatibacter actinomycetemcomitans; test: Photodynamic inactivation of Aggregatibacter actinomycetemcomitans ATCC 43718 assessed as reduction of log10 CFU at 1 to 250 uM incubated prior to irradiation with 50 j/cm'2 for 40 secs measured after 48 hrs by agar plating method; format: functional; conditions: Y4; procedure, shortened: as §2
Streptococcus mutans [6] = test: Photodynamic inactivation of Streptococcus mutans ATCC 25175 assessed as reduction of log10 CFU at 10 uM incubated prior to irradiation with 150 j/cm'2 for 120 secs measured after 48 hrs by agar plating method (reference value: <1 no unit); format: functional
Actinomyces naeslundii [7] = test: Photodynamic inactivation of Actinomyces naeslundii T14V assessed as reduction of log10 CFU at 100 uM incubated prior to irradiation with 150 j/cm'2 for 120 secs measured after 48 hrs by agar plating method (reference value: <1 no unit); format: functional; procedure, shortened: as §1
Actinomyces naeslundii [8] = test: Photodynamic inactivation of Actinomyces naeslundii T14V assessed as reduction of log10 CFU at 1 uM incubated prior to irradiation with 25 j/cm'2 for 20 secs measured after 48 hrs by agar plating method (reference value: <1 no unit); format: functional; procedure, shortened: as §1
[9] = tested on: Aggregatibacter actinomycetemcomitans; test: Photodynamic inactivation of Aggregatibacter actinomycetemcomitans ATCC 43718 assessed as reduction of log10 CFU at 5 uM incubated prior to irradiation with 50 j/cm'2 for 40 secs measured after 48 hrs by agar plating method (reference value: <1 no unit); format: functional, Y4; procedure, shortened: as §2
Streptococcus mutans [10] = test: Photodynamic inactivation of Streptococcus mutans ATCC 25175 assessed as reduction of log10 CFU at 1 uM incubated prior to irradiation with 50 j/cm'2 for 40 secs measured after 48 hrs by agar plating method (reference value: <1 no unit); format: functional
Streptococcus mutans [11] = test: Photodynamic inactivation of Streptococcus mutans ATCC 25175 assessed as reduction of log10 CFU at 100 uM incubated prior to irradiation with 150 j/cm'2 for 120 secs measured after 48 hrs by agar plating method (reference value: <1 no unit); format: functional
[12] = tested on: Aggregatibacter actinomycetemcomitans; test: Photodynamic inactivation of Aggregatibacter actinomycetemcomitans ATCC 43718 assessed as reduction of log10 CFU at 100 uM incubated prior to irradiation with 150 j/cm'2 for 120 secs measured after 48 hrs by agar plating method relative to control; format: functional, Y4; procedure, shortened: as §2
[13] = tested on: Aggregatibacter actinomycetemcomitans; test: Photodynamic inactivation of Aggregatibacter actinomycetemcomitans ATCC 43718 assessed as reduction of log10 CFU at 10 uM incubated prior to irradiation with 150 j/cm'2 for 120 secs measured after 48 hrs by agar plating method relative to control; format: functional, Y4; procedure, shortened: as §2
Actinomyces naeslundii [14] = test: Photodynamic inactivation of Actinomyces naeslundii T14V assessed as reduction of log10 CFU at 100 uM incubated prior to irradiation with 25 j/cm'2 for 20 secs measured after 48 hrs by agar plating method (reference value: <1 no unit); format: functional; procedure, shortened: as §1
Actinomyces naeslundii [15] = test: Photodynamic inactivation of Actinomyces naeslundii T14V assessed as reduction of log10 CFU at 1 uM incubated prior to irradiation with 150 j/cm'2 for 120 secs measured after 48 hrs by agar plating method (reference value: <1 no unit); format: functional; procedure, shortened: as §1
Streptococcus mutans [16] = test: Photodynamic inactivation of Streptococcus mutans ATCC 25175 assessed as reduction of log10 CFU at 5 uM incubated prior to irradiation with 25 j/cm'2 for 20 secs measured after 48 hrs by agar plating method (reference value: <1 no unit); format: functional
[17] = tested on: Aggregatibacter actinomycetemcomitans; test: Photodynamic inactivation of Aggregatibacter actinomycetemcomitans ATCC 43718 assessed as reduction of log10 CFU at 5 uM incubated prior to irradiation with 150 j/cm'2 for 120 secs measured after 48 hrs by agar plating method relative to control; format: functional, Y4; procedure, shortened: as §2
Actinomyces naeslundii [18] = test: Photodynamic inactivation of Actinomyces naeslundii T14V assessed as reduction of log10 CFU at 100 uM incubated prior to irradiation with 50 j/cm'2 for 40 secs measured after 48 hrs by agar plating method (reference value: <1 no unit); format: functional; procedure, shortened: as §1
[19] = tested on: Aggregatibacter actinomycetemcomitans; test: Photodynamic inactivation of Aggregatibacter actinomycetemcomitans ATCC 43718 assessed as reduction of log10 CFU at 1 uM incubated prior to irradiation with 50 j/cm'2 for 40 secs measured after 48 hrs by agar plating method (reference value: <1 no unit); format: functional, Y4; procedure, shortened: as §2

C[N+](C)(C)CC1=Cc2cccc3cccc(c23)C1=O.[Cl-]
Activity (Actinomyces naeslundii [1]): Active | Activity [2]: Active | Activity (Enterococcus faecalis [3]): Active | Activity (Enterococcus faecalis [4]): Non-toxic | Activity [5]: Active

C[N+](C)(CCO)CC1=Cc2cccc3cccc(c23)C1=O.[Cl-]
log10cfu (Streptococcus mutans [6]): >6 | log10cfu (Actinomyces naeslundii [7]): > 5 | log10cfu (Actinomyces naeslundii [8]): <1 | log10cfu [9]: <3 | log10cfu (Streptococcus mutans [10]): <1 | log10cfu (Streptococcus mutans [11]): >6 | log10cfu [12]: >6 | log10cfu [13]: >6 | log10cfu (Actinomyces naeslundii [14]): > 5 | Activity (Enterococcus faecalis [4]): Non-toxic | log10cfu (Actinomyces naeslundii [15]): <1 | log10cfu (Streptococcus mutans [16]): <1 | log10cfu [17]: >6 | log10cfu (Actinomyces naeslundii [18]): > 5 | log10cfu [19]: <3

O=C1C(C[n+]2ccccc2)=Cc2cccc3cccc1c23.[Cl-]
log10cfu (Streptococcus mutans [6]): >6 | log10cfu (Actinomyces naeslundii [7]): > 5 | Activity (Actinomyces naeslundii [1]): Active | Activity [2]: Active | log10cfu (Actinomyces naeslundii [8]): <1 | log10cfu [9]: >6 | log10cfu (Streptococcus mutans [10]): <1 | Activity (Enterococcus faecalis [3]): Active | log10cfu (Streptococcus mutans [11]): >6 | log10cfu [12]: >6 | log10cfu [13]: >6 | log10cfu (Actinomyces naeslundii [14]): > 5 | log10cfu (Actinomyces naeslundii [15]): <5 | Activity [5]: Active | log10cfu (Streptococcus mutans [16]): <3 | log10cfu [17]: >6 | log10cfu (Actinomyces naeslundii [18]): > 5 | log10cfu [19]: <3
